# From PubChem BioAssay
# Calls of active or inactive are those of the source.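 The calls were made as follows, unless noted: active = viability at or under a set limit in both replicates, limit being median viability minus 3 SD (cut at about 48% in these data, passing the limit was not always enough); inconclusive = at or under the limit in just one replicate; inactive = at or above the limit in both replicates.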
# Legend:
# [1] = reduced viability of SK-BR-3 breast cancer cells – cell-based, 24 h, human, pilot screen (AID 572;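 active = viability at or below 10% of carrier control in both of two separate runs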;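 also: compound exposure lasted between 18 and 24 h rather than exactly 24 h; 100% = carrier-treated control wells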); settings: SK-BR-3 viability, CellTiter-Glo luminescence, at 10 µM, stronger effect = lower value
# [2] = HUVEC growth inhibition – cell-based, human, primary screen (AID 575;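 active = viability at or below 30% in both replicate assays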;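 also: 100% = median of untreated cell wells with 0.1% DMSO on each plate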); settings: HUVEC proliferation, CellTiter-Glo luminescence, 72 h; at 10 µM; stronger effect = lower value
# Procedure, shortened: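 System: primary human umbilical vein endothelial cells; Quantity: 1250 endothelial cells in each well; Buffer or medium: supplemented EBM, 2% fetal bovine serum; Doses: one dose, 10 µM final, 0.1% DMSO; Incubation: 72 h compound incubation; Technique: ATP-based CellTiter-Glo luminescent read; Evaluation: percent of median DMSO-control luminescence; Controls: vehicle and MePR control wells.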
# [3] = H69AR cell proliferation blockers – human, duplicate replicates, primary screen (AID 580); settings: H69AR lung tumor cells viability, ATP luminescence, 72 h; at 10 µM; stronger effect = lower value;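 also: 100% = mean luminescence of untreated wells and 0% = no signal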
# [4] = MRP1 drug-resistance reversers in H69AR cells – cell-based, doxorubicin co-treatment, pilot screen (AID 601;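 active = viability loss from added drug above about 55%, and viability with drug at most 40%, in both replicates, limit read from the data, passing the limit was not always enough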); settings: CellTiter-Glo, 72 h, at 10 µM; for differential viability (reversal): stronger effect = higher value
# [5] = yeast transport mutant growth inhibition pilot in 384-well plates, post-Golgi transport modulator project (AID 636; in the data active = inhibition above about 31%); settings: absorbance 615 nm, about 18 h, stronger effect = higher value
# [6] = growth suppression of yeast trafficking mutant, preliminary HTS, modulators of trafficking downstream of Golgi apparatus project, 1536-format plate, OD 615 nm (AID 637; in the data active = inhibition above about 30%); settings: yeast transport mutant growth, absorbance 615 nm, 18 h; stronger effect = higher value
# [7] = H69AR cells + 2 uM doxorubicin, measured here: viability with 2 uM doxorubicin, stronger effect = lower value
# [8] = H69AR cells, compound alone cytotoxicity
SMILES,viability [1],viability [2],viability [3],differential viability (reversal) ([4]; H69AR cells + 2 uM doxorubicin),"viability [4, 7]","viability [4, 8]",inhibition [5],inhibition [6]
CCOc1cccc(C(=O)N(Cc2ccco2)C2CCS(=O)(=O)C2)c1 (centres undefined),96% (inactive),109% (inactive),97.6% (inactive),8.11% (inactive),89.5%,97.6%,-5.95% (inactive),-1.09% (inactive)
CN(C)CCOC(c1ccccc1)c1ccccc1,78% (inactive),86.9% (inactive),87.6% (inactive),5.28% (inactive),82.3%,87.6%,-1.69% (inactive),2.5% (inactive)
Cc1cc2cc(CNC(=O)c3ccc4c(c3)OCO4)ccc2[nH]1,102% (inactive),114% (inactive),89.1% (inactive),-3.21% (inactive),92.3%,89.1%,-1.56% (inactive),3.61% (inactive)
CC1CCCC(C)N1C(=O)CSc1nnc(-c2cccs2)o1 (centres undefined),92% (inactive),106% (inactive),95.1% (inactive),-1.69% (inactive),96.8%,95.1%,0.54% (inactive),-3.09% (inactive)
C=CCOc1ccc(C2/C(=C(\O)c3c(C)[nH]c(C(=O)OC)c3C)C(=O)C(=O)N2CCN(C)C)cc1 (centres undefined),95% (inactive),82.7% (inactive),90.2% (inactive),-5.67% (inactive),95.9%,90.2%,0.52% (inactive),11.5% (inactive)
O=C(CN1C(=O)c2ccccc2S1(=O)=O)Nc1ccc(S(=O)(=O)N2CCCCCC2)cc1,110% (inactive),81.4% (inactive),103% (inactive),14.2% (inactive),89.3%,103%,5.48% (inactive),-1.45% (inactive)
CC(C)CCNC(=O)C(C)N(Cc1ccc(F)cc1)C(=O)c1ccc(CN2CCCCC2)o1 (centres undefined),72% (inactive),108% (inactive),95.4% (inactive),-0.095% (inactive),95.5%,95.4%,-5.95% (inactive),-2.91% (inactive)
Cc1nnc(C)c2c(C)n(Cc3ccc4c(c3)OCO4)c(C)c12,76% (inactive),91% (inactive),80.9% (inactive),6.03% (inactive),74.8%,80.9%,-0.55% (inactive),24.5% (inactive)
Cc1ccc(N(CC(O)CN2CCCC2)S(=O)(=O)c2ccc(C)cc2)cc1 (centres undefined),132% (inactive),103% (inactive),86.9% (inactive),-1.29% (inactive),88.2%,86.9%,-5.21% (inactive),-1.94% (inactive)
CC(Cc1ccc(O)c(O)c1)C(C)Cc1ccc(O)c(O)c1 (centres undefined),87% (inactive),22.3% (active),77.4% (inactive),-1.66% (inactive),79.1%,77.4%,-5.45% (inactive),-6.33% (inactive)
COc1ccc(-c2[nH]nc3c2C(c2ccncc2)C(C#N)=C(N)O3)cc1 (centres undefined),71% (inactive),122% (inactive),92.2% (inactive),2.15% (inactive),90%,92.2%,-5.81% (inactive),-0.18% (inactive)
N#CC1=C(N)N(c2ccccc2)C(c2ccccc2)C1(C#N)C#N (centres undefined),84.5% (inactive),81.6% (inactive),80.1% (inactive),1.28% (inactive),78.8%,80.1%,-6.27% (inactive),-0.97% (inactive)
Cc1c(NC(=O)C(C)Oc2ncnc3ccccc23)c(=O)n(-c2ccccc2)n1C (centres undefined),115% (inactive),91.9% (inactive),97% (inactive),7.01% (inactive),90%,97%,-4.42% (inactive),-3.28% (inactive)
Cc1nn(C)c(C)c1NC(=O)CSc1nc(Cc2ccccc2)nc2c1cnn2-c1ccccc1,116% (inactive),88% (inactive),78.8% (inactive),0.07% (inactive),78.7%,78.8%,-2.05% (inactive),5.48% (inactive)
O=C(Nc1ccc(Cl)cc1C(=O)O)c1ccc2c(c1)C(=O)N(Cc1ccco1)C2=O,72% (inactive),86.6% (inactive),93.3% (inactive),8.62% (inactive),84.7%,93.3%,-8.49% (inactive),0.48% (inactive)
CCOC(=O)C1CCN(C(=O)CCCCn2c(=O)[nH]c3ccccc3c2=O)CC1,90% (inactive),114% (inactive),101% (inactive),6.14% (inactive),94.9%,101%,3.77% (inactive),2.62% (inactive)
CC1(C)Cc2c(c(=S)nc(-c3ccccc3)n2CCO)CO1,111% (inactive),106% (inactive),87.6% (inactive),-4.25% (inactive),91.9%,87.6%,-1.43% (inactive),-6.72% (inactive)

SMILES,viability [1],viability [2],viability [3],differential viability (reversal) ([4]; H69AR cells + 2 uM doxorubicin),"viability [4, 7]","viability [4, 8]",inhibition [5],inhibition [6]
Cc1cc(NC(=O)Cc2c(F)cccc2Cl)no1,102% (inactive),95.5% (inactive),96% (inactive),6.76% (inactive),89.2%,96%,-7.26% (inactive),3.64% (inactive)
CC(C)(C)NC(=O)C(Cc1ccccc1)NS(=O)(=O)c1cccc2nsnc12 (centres undefined),87% (inactive),105% (inactive),87.8% (inactive),-7.5% (inactive),95.3%,87.8%,-9.86% (inactive),-1.09% (inactive)
COc1ccc(C(=O)Nc2cccnc2)cc1C(=O)Nc1cccnc1,150% (inactive),79.9% (inactive),97.4% (inactive),2.72% (inactive),94.6%,97.4%,7.53% (inactive),-3% (inactive)
c1ccc(OCCCn2nnc(-c3ccncc3)n2)cc1,109% (inactive),108% (inactive),95.8% (inactive),-1.02% (inactive),96.8%,95.8%,-5.21% (inactive),4.73% (inactive)
COc1ccc(Cl)cc1NC(=O)CSc1nncn1-c1cccnc1,92% (inactive),102% (inactive),88.3% (inactive),2.01% (inactive),86.3%,88.3%,-7.07% (inactive),-3.27% (inactive)
CCN(CC)c1nc(N(CC)CC)[nH]c(=O)n1,112% (inactive),110% (inactive),94.7% (inactive),2.19% (inactive),92.6%,94.7%,-4.94% (inactive),6.72% (inactive)
O=C(CN(CC1CCCO1)S(=O)(=O)c1ccc(S(=O)(=O)NC2CC2)cc1)Nc1ccccc1 (centres undefined),109% (inactive),96.9% (inactive),95.3% (inactive),-1.47% (inactive),96.8%,95.3%,-2% (inactive),-9.27% (inactive)
O=C(O)c1cccc(COCC(F)(F)C(F)F)c1,90% (inactive),88.2% (inactive),102% (inactive),6.01% (inactive),95.9%,102%,-0.41% (inactive),-3.87% (inactive)
CCOC(=O)c1sc(NC(=O)CSc2ncn(-c3ccccc3)n2)nc1C,109% (inactive),97.5% (inactive),82.9% (inactive),-5.19% (inactive),88.1%,82.9%,-7.95% (inactive),3.09% (inactive)
O=C(CSc1nccn1Cc1ccccc1)Nc1nccs1,90% (inactive),98.6% (inactive),108% (inactive),6.88% (inactive),101%,108%,-0.26% (inactive),1.48% (inactive)
O=S(=O)(NCc1ccc(Cl)cc1)c1cnc[nH]1,103% (inactive),98.1% (inactive),106% (inactive),23.5% (inactive),82.7%,106%,-6.36% (inactive),-4.59% (inactive)
CC(Sc1nnnn1C)C(=O)Nc1ccc(Oc2ccccc2)cc1 (centres undefined),92% (inactive),87.8% (inactive),97.8% (inactive),11% (inactive),86.8%,97.8%,-7.53% (inactive),0.97% (inactive)
CC(C)CN(CC(C)C)c1nc(N)c(C#N)c(CC#N)c1C#N,106% (inactive),114% (inactive),86.7% (inactive),13.6% (inactive),73.1%,86.7%,-5.6% (inactive),-1.27% (inactive)
N#Cc1cc2ccccc2nc1SCC(=O)Nc1ccccc1N1CCOCC1,93% (inactive),64.4% (inactive),82.2% (inactive),-10.8% (inactive),93%,82.2%,-3.25% (inactive),0.33% (inactive)
O=C(CSc1oc(-c2ccco2)nc1S(=O)(=O)c1ccccc1)NCC1CCCO1 (centres undefined),97% (inactive),99.7% (inactive),86.5% (inactive),5.96% (inactive),80.5%,86.5%,4.66% (inactive),-0.16% (inactive)
C(=N/n1c2ccccc2c2ccccc21)/c1ccco1,81% (inactive),77.9% (inactive),86.5% (inactive),-3.11% (inactive),89.6%,86.5%,-5.19% (inactive),0.49% (inactive)
